From ChEMBL document CHEMBL4138185, “Investigation of the Physical and Bioactive Properties of Bromo- and Iodo-Containing Sponge-Derived Compounds Possessing an Oxyphenylethanamine Core” (J Nat Prod, 2017)

Key:
Assay type in all cases: organism-based
Conditions in all cases: in vivo
[1] = test system: Yersinia pseudotuberculosis; assay: Growth inhibition of Yersinia pseudotuberculosis harboring pYV deletion mutant at 60 uM measured at 30 mins interval for 8 hrs
Summary of the method: (§1)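 Y. pseudotuberculosis strain lacking the T3SS-encoding virulence plasmid pYV (pYV−), grown in low-calcium media at 37 °C with test agent at 60 μM, kanamycin at 50 μg/mL, or DMSO. Growth followed by absorbance at 600 nm over 8 h.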

[2] = test system: Yersinia pseudotuberculosis; assay: Toxicity against Yersinia pseudotuberculosis harboring pYV deletion mutant at 60 uM measured after 8 hrs by MTT assay
Summary of the method: (§2)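 pYV− Y. pseudotuberculosis cultured in low-calcium media at 37 °C with test agent at 60 μM, kanamycin at 50 μg/mL, or DMSO. MTT added after 8 h of incubation; formazan absorbance at 570 nm taken as bacterial metabolic activity.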

[3] = test system: Yersinia pseudotuberculosis; assay: Toxicity against Yersinia pseudotuberculosis harboring pYV deletion mutant at 50 ug/ml measured after 8 hrs by MTT assay; summary of the method: as §2
[4] = test system: Yersinia pseudotuberculosis; assay: Growth inhibition of Yersinia pseudotuberculosis harboring pYV deletion mutant at 50 ug/ml measured at 30 mins interval for 8 hrs; summary of the method: as §1

SMILES	growth inhibition (GI) [1]	Activity [2]	Activity [3]	growth inhibition (GI) [4]
CCC(=O)N(C)CCc1cc(Br)c(OCCCNC(=O)Cc2ccc(O)cc2)c(Br)c1	Non-Toxic	Non-Toxic		
CCC(=O)N(C)CCc1ccc(OCCCNC(=O)Cc2ccc(O)cc2)c(Br)c1	Non-Toxic	Non-Toxic		
COc1c(Br)cc(CC(O)C(=O)NCCc2ccc(O)c(Br)c2)cc1Br (stereo unspecified)	Non-Toxic	Non-Toxic		
CCC(=O)N(C)CCc1ccc(OCCCN(C)C(=O)Cc2ccc(O)cc2)c(Br)c1	Non-Toxic	Non-Toxic		
COc1c(Br)cc(CC(O)C(=O)NCCc2ccc(O)c(I)c2)cc1Br (stereo unspecified)	Non-Toxic	Non-Toxic		
CCC(=O)N(C)CCc1cc(Br)c(OCCCNC(=O)Cc2ccc(O)cc2)c(I)c1	Non-Toxic	Non-Toxic		
CCC(=O)N(C)CCc1ccc(OCCCNC(=O)Cc2ccc(O)cc2)c(I)c1	Non-Toxic	Non-Toxic		
NC[C@H]1O[C@H](O[C@H]2[C@H](O)[C@@H](O[C@H]3O[C@H](CO)[C@@H](O)[C@H](N)[C@H]3O)[C@H](N)C[C@@H]2N)[C@H](O)[C@@H](O)[C@@H]1O [KANAMYCIN]			Non-Toxic	Non-Toxic
